Measurements published in ChEMBL document CHEMBL3608260 (Bioorg Med Chem Lett, 2015).
Non-standard residues stand in square brackets, D forms with d. Residues, ends and D or L forms follow the SMILES beside them. *: point of attachment. OBzl(3,5-(CF3)2) = FC(F)(F)c1cc(CO*)cc(C(F)(F)F)c1; Phe(4-Cl) = N[C@@H](Cc1ccc(Cl)cc1)C(=O)O; Phe(4-F) = N[C@@H](Cc1ccc(F)cc1)C(=O)O; Nle = CCCC[C@H](N)C(=O)O; βAla = NCCC(=O)O

Key:
[1] = molecular target: Delta-type opioid receptor (Mus musculus, UniProt P32300); assay: Agonist activity at delta opioid receptor in mouse vas deferens assessed as inhibition of electrically-stimulated muscle contraction
Summary of the method: (§1)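 Electrically stimulated isolated tissue (mouse vas deferens or guinea pig ileum).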

[2] = molecular target: Substance-P receptor (Cavia porcellus) (UniProt P30547); assay: Antagonist activity at NK1 receptor in guinea pig ileum assessed as inhibition of substance P-induced muscle contraction in presence of naloxone; assay type: tissue-based
[3] = molecular target: T1, Delta-type opioid receptor (Homo sapiens, UniProt P41143); assay: Displacement of [3H]-DPDPE from human delta opioid receptor transfected in HN9.10 cells; assay type: cell-based
[4] = Selectivity ratio of Ki for rat mu opioid receptor to Ki for human delta opioid receptor
[5] = molecular target: T1, Delta-type opioid receptor; assay: Agonist activity at human delta opioid receptor transfected in HN9.10 cells by [35S]GTPgammaS binding assay; assay type: functional, cell-based
Summary of the method: (§2)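 Membranes from transfected HN9.10 cells constitutively expressing human DOR or rat MOR. EC50 comes from non-linear regression of at least two independent experiments in duplicate. Emax = [Total bound − Basal]/[Basal − Non-specific] × 100.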

[6] = molecular target: Mu-type opioid receptor (Rattus norvegicus) (UniProt P33535); assay: (§3) Agonist activity at rat mu opioid receptor transfected in HN9.10 cells by [35S]GTPgammaS binding assay; assay type: functional, cell-based; summary of the method: as §2
[7] = molecular target: Substance-P receptor (Rattus norvegicus, UniProt P14600); assay: Displacement of [3H]-substance P from rat NK1 receptor transfected in CHO cells; assay type: cell-based
[8] = Ratio of Ki for rat NK1 receptor to Ki for human NK1 receptor
[9] = molecular target: Mu-type opioid receptor (Cavia porcellus, UniProt P97266); assay: Agonist activity at mu opioid receptor in guinea pig ileum assessed as inhibition of electrically-stimulated muscle contraction; assay type: tissue-based; summary of the method: as §1
[10] = molecular target: Mu-type opioid receptor (Rattus norvegicus, UniProt P33535); assay: as §3; assay type: functional, cell-based; summary of the method: as §2
[11] = molecular target: Delta-type opioid receptor (Mus musculus) (UniProt P32300); assay: Agonist activity at delta opioid receptor in mouse vas deferens assessed as inhibition of electrically-stimulated muscle contraction at 1 uM relative to control
[12] = molecular target: Mu-type opioid receptor (Cavia porcellus) (UniProt P97266); assay: Agonist activity at mu opioid receptor in guinea pig ileum assessed as inhibition of electrically-stimulated muscle contraction at 1 uM relative to control; assay type: tissue-based
Mu-type opioid receptor (Cavia porcellus), sequence (P97266 whole entry): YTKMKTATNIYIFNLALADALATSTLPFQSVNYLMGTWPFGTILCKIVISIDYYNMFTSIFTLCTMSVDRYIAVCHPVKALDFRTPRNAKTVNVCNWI

Substance-P receptor, sequence (P14600 whole entry): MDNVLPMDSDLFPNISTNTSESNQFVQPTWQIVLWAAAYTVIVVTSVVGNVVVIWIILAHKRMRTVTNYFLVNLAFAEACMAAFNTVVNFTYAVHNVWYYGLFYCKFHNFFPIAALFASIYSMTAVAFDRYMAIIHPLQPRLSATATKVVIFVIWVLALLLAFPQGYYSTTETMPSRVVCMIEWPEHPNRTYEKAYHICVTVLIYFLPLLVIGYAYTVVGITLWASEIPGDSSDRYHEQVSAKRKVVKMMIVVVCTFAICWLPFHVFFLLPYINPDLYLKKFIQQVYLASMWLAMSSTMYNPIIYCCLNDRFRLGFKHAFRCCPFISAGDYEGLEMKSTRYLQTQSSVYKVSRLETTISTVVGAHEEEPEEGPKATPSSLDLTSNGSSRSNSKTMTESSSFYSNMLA
Mu-type opioid receptor (Rattus norvegicus), sequence (P33535 whole entry): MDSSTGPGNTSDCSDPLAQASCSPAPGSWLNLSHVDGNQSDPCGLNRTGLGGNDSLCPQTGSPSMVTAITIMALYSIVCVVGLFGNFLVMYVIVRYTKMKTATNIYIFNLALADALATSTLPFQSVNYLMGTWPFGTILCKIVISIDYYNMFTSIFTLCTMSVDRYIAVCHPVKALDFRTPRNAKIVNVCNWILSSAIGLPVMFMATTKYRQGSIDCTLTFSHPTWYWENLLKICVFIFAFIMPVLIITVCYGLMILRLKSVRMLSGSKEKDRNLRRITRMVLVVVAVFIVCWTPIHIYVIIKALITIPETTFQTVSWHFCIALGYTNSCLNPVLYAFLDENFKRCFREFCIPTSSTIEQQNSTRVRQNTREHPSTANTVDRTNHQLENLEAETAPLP
T1 sequence (P41143 whole entry): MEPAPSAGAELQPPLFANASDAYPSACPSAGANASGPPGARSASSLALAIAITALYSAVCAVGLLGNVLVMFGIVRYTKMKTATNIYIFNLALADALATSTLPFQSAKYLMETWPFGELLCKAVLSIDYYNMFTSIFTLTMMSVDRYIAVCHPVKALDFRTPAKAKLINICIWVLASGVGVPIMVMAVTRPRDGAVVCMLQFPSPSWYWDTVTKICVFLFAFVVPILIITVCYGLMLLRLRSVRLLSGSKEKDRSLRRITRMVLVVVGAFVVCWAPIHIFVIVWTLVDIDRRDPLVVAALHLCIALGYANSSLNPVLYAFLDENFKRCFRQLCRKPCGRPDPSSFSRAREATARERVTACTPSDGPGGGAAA
Substance-P receptor (Cavia porcellus), sequence (P30547 whole entry): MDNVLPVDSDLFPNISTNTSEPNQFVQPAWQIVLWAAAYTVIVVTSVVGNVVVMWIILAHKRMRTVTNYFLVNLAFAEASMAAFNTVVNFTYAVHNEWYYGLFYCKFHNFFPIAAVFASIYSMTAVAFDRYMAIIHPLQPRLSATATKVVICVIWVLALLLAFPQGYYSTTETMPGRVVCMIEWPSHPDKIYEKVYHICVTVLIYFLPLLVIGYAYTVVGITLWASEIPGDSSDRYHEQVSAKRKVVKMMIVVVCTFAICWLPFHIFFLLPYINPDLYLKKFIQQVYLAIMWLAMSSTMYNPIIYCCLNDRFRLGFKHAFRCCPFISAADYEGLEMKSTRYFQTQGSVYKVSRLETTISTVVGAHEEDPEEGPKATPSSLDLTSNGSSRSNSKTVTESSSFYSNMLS
Delta-type opioid receptor (Mus musculus, UniProt P32300), sequence (P32300 whole entry): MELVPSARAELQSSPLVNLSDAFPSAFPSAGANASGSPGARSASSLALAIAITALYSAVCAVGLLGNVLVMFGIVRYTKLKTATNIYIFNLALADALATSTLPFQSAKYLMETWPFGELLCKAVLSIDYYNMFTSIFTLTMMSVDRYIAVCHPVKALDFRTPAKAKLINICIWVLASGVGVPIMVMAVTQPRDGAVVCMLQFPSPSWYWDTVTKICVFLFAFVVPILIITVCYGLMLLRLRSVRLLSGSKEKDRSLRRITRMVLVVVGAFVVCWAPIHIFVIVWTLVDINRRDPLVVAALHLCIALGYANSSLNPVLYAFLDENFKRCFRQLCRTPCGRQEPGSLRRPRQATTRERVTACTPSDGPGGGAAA
Mu-type opioid receptor (Cavia porcellus, UniProt P97266), sequence (P97266 whole entry): as the sequence (P97266 whole entry) above
Delta-type opioid receptor (Mus musculus), sequence (P32300 whole entry): as the sequence (P32300 whole entry) above
Mu-type opioid receptor (Rattus norvegicus, UniProt P33535), sequence (P33535 whole entry): as the sequence (P33535 whole entry) above

Row | SMILES | Ke [2] [nM] | Emax [5] [%] | Emax [6] [%] | Ki [7] [nM] | also measured
1 | C[C@@H](NC(=O)[C@@H](N)Cc1ccc(O)cc1)C(=O)NCC(=O)N[C@@H](Cc1ccccc1)C(=O)NCCC(=O)N[C@@H](Cc1c[nH]c2ccccc12)C(=O)OCc1cc(C(F)(F)F)cc(C(F)(F)F)c1 (H-Y[dA]GF[βAla]W-{OBzl(3,5-(CF3)2)}) | 250 |  |  |  | IC50 [1]: 13 nM
2 | C[C@@H](NC(=O)[C@@H](N)Cc1ccc(O)cc1)C(=O)NCC(=O)N[C@@H](Cc1c[nH]c2ccccc12)C(=O)OCc1cc(C(F)(F)F)cc(C(F)(F)F)c1 (H-Y[dA]GW-{OBzl(3,5-(CF3)2)}) | 5 | 33 | 34 | 15 | Ki [3]: 310 nM; Ratio Ki [4]: 0.16; Ratio Ki [8]: 500; IC50 [9]: 840 nM
3 | C[C@@H](NC(=O)[C@@H](N)Cc1ccc(O)cc1)C(=O)NCC(=O)N[C@@H](Cc1ccc(F)cc1)C(=O)NCC(=O)N[C@@H](Cc1c[nH]c2ccccc12)C(=O)OCc1cc(C(F)(F)F)cc(C(F)(F)F)c1 (H-Y[dA]G[Phe(4-F)]GW-{OBzl(3,5-(CF3)2)}) | 10 |  |  |  | 
4 | Cc1cc(O)cc(C)c1C[C@H](N)C(=O)N[C@H](C)C(=O)N[C@@H](Cc1c[nH]c2ccccc12)C(=O)OCc1cc(C(F)(F)F)cc(C(F)(F)F)c1 | 110 |  |  |  | EC50 [5]: 12 nM
5 | C[C@@H](NC(=O)[C@@H](N)Cc1ccc(O)cc1)C(=O)NCC(=O)N[C@@H](Cc1ccccc1)C(=O)N[C@@H](Cc1c[nH]c2ccccc12)C(=O)OCc1cc(C(F)(F)F)cc(C(F)(F)F)c1 (H-Y[dA]GFW-{OBzl(3,5-(CF3)2)}) | 38 |  | 14 |  | 
6 | Cc1cc(O)cc(C)c1C[C@H](N)C(=O)N[C@H](C)C(=O)N[C@@H](Cc1c[nH]c2ccccc12)C(=O)NCc1cc(C(F)(F)F)cc(C(F)(F)F)c1 | 22 | 50 |  |  | 
7 | C[C@@H](NC(=O)[C@@H](N)Cc1ccc(O)cc1)C(=O)NCC(=O)N[C@@H](Cc1ccc(Cl)cc1)C(=O)NCC(=O)N[C@@H](Cc1c[nH]c2ccccc12)C(=O)OCc1cc(C(F)(F)F)cc(C(F)(F)F)c1 (H-Y[dA]G[Phe(4-Cl)]GW-{OBzl(3,5-(CF3)2)}) | 30 |  |  |  | 
8 | CCCC[C@H](NC(=O)[C@H](Cc1ccccc1)NC(=O)CNC(=O)[C@@H](C)NC(=O)[C@@H](N)Cc1ccc(O)cc1)C(=O)N[C@@H](Cc1c[nH]c2ccccc12)C(=O)OCc1cc(C(F)(F)F)cc(C(F)(F)F)c1 (H-Y[dA]GF[Nle]W-{OBzl(3,5-(CF3)2)}) | 13 |  |  |  | 
9 | C[C@@H](NC(=O)[C@@H](N)Cc1ccc(O)cc1)C(=O)N[C@@H](Cc1c[nH]c2ccccc12)C(=O)OCc1cc(C(F)(F)F)cc(C(F)(F)F)c1 | 49 | 36 | 26 | 2.9 | Ratio Ki [4]: 1.8; EC50 [10]: 170 nM; inhibition [11]: 5.5%; inhibition [12]: 3.3%; Ratio Ki [8]: 730
10 | C[C@@H](NC(=O)[C@@H](N)Cc1ccc(O)cc1)C(=O)NCC(=O)N[C@@H](Cc1ccc(F)cc1)C(=O)OCc1cc(C(F)(F)F)cc(C(F)(F)F)c1 | 52 | 78 | 58 | 230 | Ki [3]: 56 nM; EC50 [5]: 6.7 nM; IC50 [1]: 180 nM; IC50 [9]: 210 nM
